From paper PMC13416249 (Proceedings of the National Academy of Sciences of the …, 2026)

Experiments:
[1] = tested on: P. falciparum NF54 strain expressing a Nanoluciferase reporter; test: Asexual replication stage-specificity assay, nanoluciferase readout; type: cell-based, Plasmodium falciparum; details: ring-synchronized; 5 µM KNX-115, 1 µM DHA
Summary of the method: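 NF54-ENL nanoluciferase reporter parasites were synchronized at the ring stage and treated with test compound. Vehicle (0.1% DMSO) and 1 µM dihydroartemisinin served as controls. Nanoluciferase activity was followed over time and compared with the control cultures.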

[2] = tested on: P. falciparum stage III-IV gametocytes; test: Gametocyte viability assay; type: cell-based, Plasmodium falciparum
[3] = target: T1, full-length PfMyoA (Plasmodium falciparum, UniProt Q8IDR3); test: Actin-activated PfMyoA ATPase assay; type: biochemical; details: read-out: IC50, actin-activated myosin ATPase, 15 µM actin
T1 sequence (Q8IDR3 1-818): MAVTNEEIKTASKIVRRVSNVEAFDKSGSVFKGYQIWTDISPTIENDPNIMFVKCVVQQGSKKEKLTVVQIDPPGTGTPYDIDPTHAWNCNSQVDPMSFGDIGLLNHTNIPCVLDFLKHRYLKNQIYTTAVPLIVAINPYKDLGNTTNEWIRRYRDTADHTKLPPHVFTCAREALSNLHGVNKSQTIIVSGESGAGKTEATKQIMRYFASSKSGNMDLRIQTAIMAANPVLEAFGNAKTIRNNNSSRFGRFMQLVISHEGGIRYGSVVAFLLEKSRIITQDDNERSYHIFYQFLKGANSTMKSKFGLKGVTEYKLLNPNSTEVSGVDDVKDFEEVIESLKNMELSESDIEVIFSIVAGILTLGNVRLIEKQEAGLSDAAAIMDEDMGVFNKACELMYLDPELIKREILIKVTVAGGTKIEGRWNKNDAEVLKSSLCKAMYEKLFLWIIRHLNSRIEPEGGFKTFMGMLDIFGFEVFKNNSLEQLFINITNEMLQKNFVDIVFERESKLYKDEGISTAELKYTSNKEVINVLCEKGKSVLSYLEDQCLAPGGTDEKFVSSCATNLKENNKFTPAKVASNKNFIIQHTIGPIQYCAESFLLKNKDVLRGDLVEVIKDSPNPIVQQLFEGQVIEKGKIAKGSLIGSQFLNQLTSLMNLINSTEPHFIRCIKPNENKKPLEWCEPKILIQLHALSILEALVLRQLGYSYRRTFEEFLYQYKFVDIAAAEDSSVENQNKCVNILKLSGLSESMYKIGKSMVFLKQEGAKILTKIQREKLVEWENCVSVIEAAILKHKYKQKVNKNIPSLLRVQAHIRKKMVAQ
T1 sequence (Q8IJM4 1-134 partner): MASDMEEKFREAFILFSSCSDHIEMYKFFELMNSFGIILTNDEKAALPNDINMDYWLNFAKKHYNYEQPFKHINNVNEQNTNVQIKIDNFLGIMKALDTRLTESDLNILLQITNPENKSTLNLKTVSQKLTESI
T1 sequence (Q8I4W8 1-204 partner): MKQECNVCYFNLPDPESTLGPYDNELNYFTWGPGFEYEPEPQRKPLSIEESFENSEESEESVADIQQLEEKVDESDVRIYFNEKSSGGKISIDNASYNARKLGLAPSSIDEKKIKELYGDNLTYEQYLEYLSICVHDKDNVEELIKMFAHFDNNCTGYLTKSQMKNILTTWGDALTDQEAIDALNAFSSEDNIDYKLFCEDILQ

[4] = tested on: P. falciparum isolates from the Brazilian Western Amazon; test: Ex vivo schizont maturation test on patient isolates; type: cell-based; details: Plasmodium falciparum, in Homo sapiens, read-out: median EC50
Summary of the method: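 Isolates came from monoinfected patients in Porto Velho, Rondônia, and were exposed to test compound. Thick films were stained with 5% Giemsa and schizonts counted. Counts were normalized to drug-free controls to calculate EC50.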

[5] = tested on: P. falciparum 3D7; test: Parasite reduction ratio; type: cell-based, Plasmodium falciparum; details: 10X IC50 of each compound
Summary of the method: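 Parasite reduction ratio followed an established protocol, with each compound held at a fixed multiple of its potency. Parasite regrowth was detected by P. falciparum LDH assay. Data are mean ± SD.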

Structure (SMILES): C[C@H]1[C@@H](O)O[C@@H]2O[C@@]3(C)CC[C@H]4[C@H](C)CC[C@@H]1[C@@]24OO3 [DHA, dihydroartemisinin]
- parasite replication over time (luciferase activity) [1]: rapid killing of the parasites
- effect on gametocyte viability [2]: showed inhibition

Structure (SMILES): COc1ccc(C2(NCc3c[nH]nc3-c3cccs3)CC2)cc1 [KNX-002]
- IC50 [3]: 400 ± 100 nM

Structure (SMILES): C[C@H]1[C@H](OC(=O)CCC(=O)O)O[C@@H]2O[C@@]3(C)CC[C@H]4[C@H](C)CC[C@@H]1[C@@]24OO3 [artesunate]
- EC50 [4]: 3.5 nM

Structure (SMILES): CCN(CC)CCCC(C)Nc1ccnc2cc(Cl)ccc12 (stereo not drawn) [chloroquine]
- EC50 [4]: 1260 nM

Structure (SMILES): CCc1nc(N)nc(N)c1-c1ccc(Cl)cc1 [pyrimethamine]
- lag before killing [5]: 24 h
